Values after ≈ are worked out from the molar mass of the structure shown.
Columns and labels:
Phocaeicola vulgatus = assay: In vitro antibacterial activity against anaerobically grown Bacteroides vulgatus (78D029); assay type: functional
Summary of the method: (§1)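 Agar dilution MICs. Anaerobic strains were tested on tryptose agar with 5% bovine blood and incubated 48 h at 39 °C in an anaerobe chamber under N2/CO2/H2 (80:10:10).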

Pasteurella multocida [1] = assay: In vivo protective dose was evaluated against Pasteurella multocida (59A006) in mouse(sc); assay type: functional; details: read-out: PD50
Summary of the method: (§2)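 Female CF-1 mice (15 g), groups of 10, challenged ip with 0.5 mL bacterial suspension (P. multocida 59A006 or E. coli 51A266 at 3.0 × 10^8 cfu/mL; S. choleraesuis 58B010 at 8.5 × 10^2 cfu/mL). Drug given sc or po at 30 min, 4 h and 24 h after challenge; survival recorded at 96 h; PD50 by probit analysis.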

Staphylococcus aureus = assay: In vitro antibacterial activity against aerobically grown Staphylococcus aureus (54B004); assay type: functional
Summary of the method: (§3)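 Agar dilution MICs. Aerobic strains were tested on brain heart infusion agar and incubated aerobically at 37 °C for 18–20 h.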

[2] = In vitro antibacterial activity against Aerobically grown Pasteurella haemolytica (59B018); assay type: functional; details: Mannheimia haemolytica; summary of the method: as §3
[3] = tested on: Actinobacillus pleuropneumoniae; assay: In vitro antibacterial activity against anaerobically grown Actinobacillus pleuropneumoniae ([…]); assay type: functional; summary of the method: as §1
Pasteurella multocida [4] = assay: In vitro antibacterial activity against aerobically grown Pasteurella multocida (59A006); assay type: functional; summary of the method: as §3
Escherichia coli [5] = assay: In vivo protective dose was evaluated against Escherichia coli (51A266) in mouse(sc); assay type: functional; details: read-out: PD50; summary of the method: as §2
Trueperella pyogenes = assay: In vitro antibacterial activity against anaerobically grown Actinomyces pyogenes (14D002); assay type: functional; summary of the method: as §1
[6] = In vitro evaluation for antibacterial activity against anaerobically grown Treponema hyodysenteriae (94A007); assay type: functional; details: Brachyspira hyodysenteriae
[7] = tested on: Bordetella bronchiseptica; assay: In vitro antibacterial activity against aerobically grown Bordetella bronchiseptica (73A009); assay type: functional; summary of the method: as §3
Clostridium perfringens = assay: microbe, parasite or virus in culture; assay type: functional
Salmonella enterica [8] = assay: In vitro antibacterial activity against aerobically grown Salmonella choleraesuis (58B015); assay type: functional
Escherichia coli [9] = assay: Escherichia coli DNA cleavage endpoint value which is the minimum amount required (in micro g/mL) to induce detectable cleavage of supercoiled pBR322 substrate to linear form (gyrase); assay type: functional; details: read-out: MIC
Summary of the method: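 DNA gyrase A and B subunits were purified from E. coli overproducers. About 2 units of holoenzyme were incubated with pBR322 in Tris-HCl pH 7.5 containing MgCl2, spermidine, DTT, 0.2 mM ATP, BSA and tRNA. Drug was added as 2-fold serial dilutions, and reactions ran for 60 min at 25 °C. Reactions were stopped with SDS and proteinase K, then run on agarose and stained with ethidium. The endpoint was the lowest concentration giving detectable linear DNA.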

Escherichia coli [10] = assay: In vitro antibacterial activity against aerobically grown Escherichia coli (51A538); assay type: functional; summary of the method: as §3
Salmonella enterica [11] = assay: In vitro antibacterial activity against Aerobically grown Salmonella choleraesuis (58B015); assay type: functional
Pasteurella multocida [12] = assay: In vitro antibacterial activity against Aerobically grown Pasteurella multocida (59A006); assay type: functional; summary of the method: as §3
Pasteurella multocida [13] = assay: In vivo protective dose was evaluated Pasteurella multocida (59A006) in mouse(po); assay type: functional; details: read-out: PD50; summary of the method: as §2
[14] = tested on: Actinobacillus pleuropneumoniae; assay: Compound was evaluated for minimum against Actinobacillus pleuropneumoniae intramuscular dose administration; details: im, read-out: MED
[15] = tested on: Actinobacillus pleuropneumoniae; assay: Compound was evaluated for minimum effective dose against Actinobacillus pleuropneumonia peroral dose administration; assay type: functional; details: po, read-out: MED
Summary of the method: (§4)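 Calf and swine respiratory disease models. Calves received acetic acid intratracheally on the day before and on day 0, then an endotracheal challenge with P. haemolytica B280PA, about 5 × 10^8 cfu/mL. They were dosed im with a 2.5% or 5% solution in sterile water on days 0 and 1 (SID × 2). Pigs weighing 8.5–12.5 kg were challenged intranasally with A. pleuropneumoniae B316HM, 10^9 cfu/mL. They were dosed once within 1 h, either im (1% or 2.5% solution) or by gavage (0.5% solution). MED was the lowest dose giving significant reduction of lung pathology.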

Pasteurella multocida [16] = assay: In vivo protective dose was evaluated Pasteurella multocida (59A006) in mouse(sc); assay type: functional; details: read-out: PD50; summary of the method: as §2
Mannheimia haemolytica [17] = assay: Compound was evaluated for minimum against Pasteurella haemolytica intramuscular dose administration; assay type: functional; details: im, read-out: MED; summary of the method: as §4
Escherichia coli [18] = assay: In vivo protective dose was evaluated against Escherichia coli (51A266) in mouse(po); assay type: functional; details: read-out: PD50; summary of the method: as §2
[19] = tested on: Actinobacillus pleuropneumoniae; assay: Compound was evaluated for minimum effective dose against Actinobacillus pleuropneumonia, peroral dose administration; assay type: functional; details: po, read-out: MED
Summary of the method: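 Cross-bred swine, 8.5–12.5 kg; intranasal challenge with A. pleuropneumoniae strain B316HM, grown overnight on enriched BHI agar at 37 °C in 5–10% CO2 and standardized by OD to 10^9 cfu/mL, three 1-mL increments per nostril. Single treatment (SID × 1): im 1% or 2.5% solution in sterile water into ham within 1 h of challenge, or oral gavage of 0.5% solution in sterile water.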

[20] = compound was evaluated for aqueous solubility at pH 7.2; assay type: physicochemical; details: buffer
Summary of the method: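 Excess solid (~5 mg) shaken in 3 mL 0.05 M phosphate buffer pH 7.2 at 23 ± 1 °C in duplicate vials up to 3 days, pH readjusted to 7.2 after each sampling; filtered (0.45 nylon) samples analysed by HPLC.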

Pasteurella multocida [21] = assay: In vivo protective dose was evaluated against Pasteurella multocida (59A006) in mouse(po); assay type: functional; details: read-out: PD50; summary of the method: as §2
Mannheimia haemolytica [22] = assay: Compound was evaluated for minimum effective dose against Pasteurella haemolytica, intramuscular dose administration; assay type: functional; details: im, read-out: MED
Summary of the method: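 Calves acid-treated intratracheally with 0.6 mL 8% acetic acid at 24 h and 4 h before endotracheal challenge with 50 mL P. haemolytica B280PA (~5 × 10^8 cfu/mL). im dosing of 2.5% or 5% solution in sterile water, day 0 and day 1 (SID × 2). Clinical signs and temperature recorded days 0–5; lungs scored and cultured. MED = lowest dose giving significant (65%) reduction of lung pathology.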

[23] = tested on: Actinobacillus pleuropneumoniae; assay: Compound was evaluated for minimum effective dose against Actinobacillus pleuropneumonia, intramuscular dose administration; details: im, read-out: MED
Mannheimia haemolytica [24] = assay: Dose was evaluated for minimum effective dose Pasteurella haemolytica, intramuscular dose administration; assay type: functional; details: im, read-out: MED; summary of the method: as §4
Salmonella enterica [25] = assay: In vivo protective dose was evaluated against Salmonella choleraesuis (58B010) in mouse(po); assay type: functional; details: read-out: PD50; summary of the method: as §2
[26] = tested on: Actinobacillus pleuropneumoniae; assay: Dose was evaluated for minimum effective dose actinobacillus pleuropneumonia, intramuscular dose administration; details: im, read-out: MED
[27] = tested on: Actinobacillus pleuropneumoniae; assay: Compound was evaluated for minimum effective dose Actinobacillus pleuropneumonia, peroral dose administration; assay type: functional; details: po, read-out: MED; summary of the method: as §4
[28] = Compound was evaluated for aqueous solubility at pH 7.2; details: buffer

Row | SMILES | MIC (Phocaeicola vulgatus) [µg/mL] | ED50 (Pasteurella multocida [1]) [mg/kg] | MIC (Staphylococcus aureus) [µg/mL] | MIC [2] [µg/mL] | MIC [3] [µg/mL] | MIC (Pasteurella multocida [4]) [µg/mL] | ED50 (Escherichia coli [5]) [mg/kg] | MIC (Trueperella pyogenes) [µg/mL] | MIC [6] [µg/mL] | MIC [7] [µg/mL] | MIC (Clostridium perfringens) [µg/mL] | MIC (Salmonella enterica [8]) [µg/mL] | minimum concentration inducing gyrase-mediated DNA cleavage (Escherichia coli [9]) [µg/mL] | MIC (Escherichia coli [10]) [µg/mL] | ED50 (Escherichia coli [18]) [mg/kg] | ED50 (Pasteurella multocida [21]) [mg/kg] | other results
1 | O=C(O)c1cn(C2CC2)c2cc(N3CCN4CCCC3C4)c(F)cc2c1=O (stereo not given) | 0.78 (≈ 2.1 µM) | 0.15 | 0.1 (≈ 0.269 µM) | 0.02 (≈ 0.0538 µM) | 0.02 (≈ 0.0538 µM) | 0.002 (≈ 0.00538 µM) | 0.31 | 3.13 (≈ 8.43 µM) | 0.2 (≈ 0.538 µM) | 0.78 (≈ 2.1 µM) | 0.2 (≈ 0.538 µM) | 0.05 (≈ 0.135 µM) | 0.78 | 0.05 (≈ 0.135 µM) | – | – | –
2 | CN1C[C@@H]2C[C@H]1CN2c1cc2c(cc1F)c(=O)c(C(=O)O)cn2-c1ccc(F)cc1 | 1.56 (≈ 3.79 µM) | 0.29 | 0.2 (≈ 0.486 µM) | 0.1 (≈ 0.243 µM) | 0.1 (≈ 0.243 µM) | 0.02 (≈ 0.0486 µM) | 0.94 | 3.13 (≈ 7.61 µM) | 0.78 (≈ 1.9 µM) | 1.56 (≈ 3.79 µM) | 0.1 (≈ 0.243 µM) | 0.2 (≈ 0.486 µM) | 1.56 | 0.2 (≈ 0.486 µM) | – | – | –
3 | CCn1cc(C(=O)O)c(=O)c2cc(F)c(N3C[C@@H]4C[C@H]3CN4C)cc21 | > 3.13 | 1.35 | 0.39 (≈ 1.13 µM) | 0.39 (≈ 1.13 µM) | 0.78 (≈ 2.26 µM) | – | 1.45 | > 3.13 | 1.56 (≈ 4.52 µM) | 1.56 (≈ 4.52 µM) | 0.2 (≈ 0.579 µM) | – | 3.12 | 0.2 (≈ 0.579 µM) | – | – | MIC (Salmonella enterica [11]): 0.39 µg/mL (≈ 1.13 µM); MIC (Pasteurella multocida [12]): 0.1 µg/mL (≈ 0.29 µM)
4 | CCn1cc(C(=O)O)c(=O)c2cc(F)c(N3C[C@H]4CC[C@@H](C3)N4C)cc21 | > 3.13 | – | 0.2 (≈ 0.556 µM) | 0.39 (≈ 1.09 µM) | 0.78 (≈ 2.17 µM) | 0.2 (≈ 0.556 µM) | 2.23 | > 3.13 | 3.13 (≈ 8.71 µM) | > 1.56 | 0.39 (≈ 1.09 µM) | 0.78 (≈ 2.17 µM) | 3.12 | 0.78 (≈ 2.17 µM) | – | – | ED50 (Pasteurella multocida [13]): 2.21 mg/kg; minimal effective dose [14]: 0.6 mg/kg; minimal effective dose [15]: 5 mg/kg; ED50 (Pasteurella multocida [16]): 1.31 mg/kg; minimal effective dose (Mannheimia haemolytica [17]): 1.2 mg/kg
5 | CCn1cc(C(=O)O)c(=O)c2cc(F)c(N3CCN4CCC3CC4)cc21 [BINFLOXACIN] | > 3.13 | 0.63 | 0.39 (≈ 1.09 µM) | 0.1 (≈ 0.278 µM) | 0.05 (≈ 0.139 µM) | 0.05 (≈ 0.139 µM) | 1.1 | 3.13 (≈ 8.71 µM) | 1.56 (≈ 4.34 µM) | 1.56 (≈ 4.34 µM) | 0.1 (≈ 0.278 µM) | 0.2 (≈ 0.556 µM) | 1.56 | 0.2 (≈ 0.556 µM) | 10.2 | 1.9 | minimal effective dose [19]: 2.5 mg/kg; solubility [20]: 49 µg/mL (≈ 136 µM); minimal effective dose (Mannheimia haemolytica [22]): 0.3 mg/kg; minimal effective dose [23]: 0.3 mg/kg
6 | CN1C[C@@H]2C[C@H]1CN2c1cc2c(cc1F)c(=O)c(C(=O)O)cn2C1CC1 [DANOFLOXACIN] | 3.13 (≈ 8.76 µM) | – | 0.39 (≈ 1.09 µM) | 0.05 (≈ 0.14 µM) | 0.05 (≈ 0.14 µM) | 0.01 (≈ 0.028 µM) | – | > 3.13 | 0.39 (≈ 1.09 µM) | 0.78 (≈ 2.18 µM) | 0.2 (≈ 0.56 µM) | 0.05 (≈ 0.14 µM) | 0.78 | 0.05 (≈ 0.14 µM) | 0.4 | 0.31 | minimal effective dose (Mannheimia haemolytica [24]): 0.15 mg/kg; ED50 (Salmonella enterica [25]): 1.12 mg/kg; minimal effective dose [26]: 0.15 mg/kg; minimal effective dose [27]: 0.6 mg/kg
7 | CCn1cc(C(=O)O)c(=O)c2cc(F)c(N3CCNCC3)cc21 [NORFLOXACIN] | 25 (≈ 78.3 µM) | 5.54 | 3.13 (≈ 9.8 µM) | 0.05 (≈ 0.157 µM) | < 0.05 | 0.05 (≈ 0.157 µM) | 0.46 | 12.5 (≈ 39.1 µM) | 6.25 (≈ 19.6 µM) | 6.25 (≈ 19.6 µM) | 0.39 (≈ 1.22 µM) | 0.1 (≈ 0.313 µM) | 0.78 | 0.1 (≈ 0.313 µM) | 8.84 | 0.63 | solubility [28]: 350 µg/mL (≈ 1100 µM)
